Measured values taken from ChEMBL document CHEMBL3271938, “Podophyllotoxin analogs. 1. Synthesis and biological evaluation of certain trans-2-aryl-trans-6-hydroxymethyl-3-cyclohexenecarboxylic acid gamma-lactones as antimitotic agents” (1976).

Key:
Tubulin (Bos taurus) [1] = target: T1, Tubulin (Bos taurus) (UniProt Q6B856+Q862L2+Q862F3); assay: Displacement of [3H]colchicine from bovine brain tubulin at 10 uM after 90 mins by liquid scintillation counting in presence of 10 uM [3H]colchicine
P815 [2] = assay: Inhibition of colony formation in mouse P815 cells assessed as percentage of colony forming cell at 5 uM after 7 days by microscopic analysis relative to control; format: functional; design: scale not given: the % may be the effect or the level left
In short: (§1)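 P-815 mastocytoma cells, passaged in vitro, plated at 1 × 10^3 cells in 1.0 ml of 0.3% agar. Medium was McCoy's 5A with supplements, 10^-4 M dithiothreitol, 10% fetal calf and 5% horse serum. Compound came from a 1 mM stock in Me2SO/EtOH saline, diluted serially 1:10. Incubated 7 days at 37°C under 12% CO2/8% O2; colonies counted microscopically as % of control.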

Tubulin (Bos taurus) [3] = target: T1, Tubulin (Bos taurus); assay: Displacement of [3H]colchicine from bovine brain tubulin at 40 uM after 90 mins by liquid scintillation counting in presence of 10 uM [3H]colchicine
P815 [4] = assay: Inhibition of colony formation in mouse P815 cells assessed as percentage of colony forming cell at 0.5 uM after 7 days by microscopic analysis relative to control; format: functional; design: scale not given: the % may be the effect or the level left; in short: as §1
[5] = Inhibition of colony formation in BDF1 mouse bone marrow cells assessed as percentage of colony forming cell at 50 uM after 7 days by microscopic analysis relative to control; format: functional; design: scale not given: the % may be the effect or the level left
In short: as §1, with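 “Femoral marrow from female BDF1 mice (8-12 weeks) was dispersed and” for “P-815 mastocytoma cells, passaged in vitro, plated at”, “10^5” for “10^3”, “cells plated” for “cells”, “serum, plus L-cell CSF.” for “serum.”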

[6] = Inhibition of colony formation in BDF1 mouse bone marrow cells assessed as percentage of colony forming cell at 0.5 uM after 7 days by microscopic analysis relative to control; format: functional; design: scale not given: the % may be the effect or the level left
In short: as §1, with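 “Femoral marrow from female BDF1 mice (8-12 weeks) was dispersed and” for “P-815 mastocytoma cells, passaged in vitro, plated at”, “10^5” for “10^3”, “cells plated” for “cells”, “serum, plus L-cell CSF.” for “serum.”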

[7] = Inhibition of colony formation in BDF1 mouse bone marrow cells assessed as percentage of colony forming cell at 5 uM after 7 days by microscopic analysis relative to control; format: functional; design: scale not given: the % may be the effect or the level left
In short: as §1, with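 “Femoral marrow from female BDF1 mice (8-12 weeks) was dispersed and” for “P-815 mastocytoma cells, passaged in vitro, plated at”, “10^5” for “10^3”, “cells plated” for “cells”, “serum, plus L-cell CSF.” for “serum.”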

Tubulin (Bos taurus) [8] = target: T1, Tubulin (Bos taurus); assay: Displacement of [3H]colchicine from bovine brain tubulin at 60 uM after 90 mins by liquid scintillation counting in presence of 10 uM [3H]colchicine
Tubulin (Bos taurus) [9] = target: T1, Tubulin (Bos taurus); assay: Displacement of [3H]colchicine from bovine brain tubulin at 100 uM after 90 mins by liquid scintillation counting in presence of 10 uM [3H]colchicine
P815 [10] = assay: Inhibition of colony formation in mouse P815 cells assessed as percentage of colony forming cell at 50 uM after 7 days by microscopic analysis relative to control; format: functional; design: scale not given: the % may be the effect or the level left; in short: as §1
P815 [11] = assay: Inhibition of colony formation in mouse P815 cells assessed as percentage of colony forming cell at 5 nM after 7 days by microscopic analysis relative to control; format: functional; design: scale not given: the % may be the effect or the level left; in short: as §1
P815 [12] = assay: Inhibition of colony formation in mouse P815 cells assessed as percentage of colony forming cell at 50 nM after 7 days by microscopic analysis relative to control; format: functional; design: scale not given: the % may be the effect or the level left; in short: as §1
[13] = Inhibition of colony formation in BDF1 mouse bone marrow cells assessed as percentage of colony forming cell at 5 nM after 7 days by microscopic analysis relative to control; format: functional; design: scale not given: the % may be the effect or the level left
In short: as §1, with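 “Femoral marrow from female BDF1 mice (8-12 weeks) was dispersed and” for “P-815 mastocytoma cells, passaged in vitro, plated at”, “10^5” for “10^3”, “cells plated” for “cells”, “serum, plus L-cell CSF.” for “serum.”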

[14] = Inhibition of colony formation in BDF1 mouse bone marrow cells assessed as percentage of colony forming cell at 50 nM after 7 days by microscopic analysis relative to control; format: functional; design: scale not given: the % may be the effect or the level left
In short: as §1, with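 “Femoral marrow from female BDF1 mice (8-12 weeks) was dispersed and” for “P-815 mastocytoma cells, passaged in vitro, plated at”, “10^5” for “10^3”, “cells plated” for “cells”, “serum, plus L-cell CSF.” for “serum.”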

Tubulin (Bos taurus) [15] = target: T1, Tubulin (Bos taurus); assay: Displacement of [3H]colchicine from bovine brain tubulin at 50 uM after 90 mins by liquid scintillation counting in presence of 10 uM [3H]colchicine
Tubulin (Bos taurus) [16] = target: T1, Tubulin (Bos taurus); assay: Displacement of [3H]colchicine from bovine brain tubulin at 20 uM after 90 mins by liquid scintillation counting in presence of […]
Tubulin (Bos taurus) [17] = target: T1, Tubulin (Bos taurus); assay: Displacement of [3H]colchicine from bovine brain tubulin at 200 uM after 90 mins by liquid scintillation counting in presence of 10 uM [3H]colchicine

Compound: O=C1OC[C@H]2CC=C[C@H](c3ccccc3)[C@H]12
- Activity (Tubulin (Bos taurus) [1]): 12200 cpm
- Activity (P815 [2]): 75%
- Activity (Tubulin (Bos taurus) [3]): 15600 cpm
- Activity (P815 [4]): 74%
- Activity [5]: 107%
- Activity [6]: 96%
- Activity [7]: 95%
- Activity (Tubulin (Bos taurus) [8]): 18500 cpm
- Activity (Tubulin (Bos taurus) [9]): 15500 cpm
- Activity (P815 [10]): 93%

Compound: O=C1OC[C@H]2[C@@H]1CC=C[C@@H]2c1ccccc1 (relative stereo)
- Activity (Tubulin (Bos taurus) [1]): 15800 cpm
- Activity (Tubulin (Bos taurus) [3]): 14800 cpm
- Activity (Tubulin (Bos taurus) [8]): 5380 cpm
- Activity (Tubulin (Bos taurus) [9]): 13100 cpm

Compound: COc1cc([C@@H]2c3cc4c(cc3[C@H](O)[C@H]3COC(=O)[C@H]23)OCO4)cc(OC)c1OC [PODOFILOX]
- Activity (P815 [4]): 0%
- Activity (P815 [11]): 91%
- Activity [6]: 0%
- Activity (P815 [12]): 0%
- Activity [13]: 95%
- Activity [14]: 1%

Compound: COc1cc([C@H]2C=CC[C@@H]3C(=O)OC[C@H]32)cc(OC)c1OC
- Activity (P815 [2]): 95%
- Activity (Tubulin (Bos taurus) [15]): 11900 cpm
- Activity (P815 [4]): 89%
- Activity [5]: 135%
- Activity [6]: 90%
- Activity [7]: 74%
- Activity (Tubulin (Bos taurus) [16]): 9070 cpm
- Activity (Tubulin (Bos taurus) [9]): 11500 cpm
- Activity (P815 [10]): 109%
- Activity (Tubulin (Bos taurus) [17]): 8690 cpm

Compound: O=C1OC[C@H]2CC=C[C@H](c3ccc4c(c3)OCO4)[C@H]12
- Activity (Tubulin (Bos taurus) [1]): 16000 cpm
- Activity (P815 [2]): 86%
- Activity (Tubulin (Bos taurus) [3]): 20100 cpm
- Activity (P815 [4]): 101%
- Activity [5]: 170%
- Activity [6]: 87%
- Activity [7]: 143%
- Activity (Tubulin (Bos taurus) [8]): 18200 cpm
- Activity (Tubulin (Bos taurus) [9]): 19600 cpm
- Activity (P815 [10]): 143%

Compound: O=C1OC[C@H]2CC=C[C@H](c3ccccc3)[C@@H]12 (relative stereo)
- Activity (Tubulin (Bos taurus) [1]): 1320 cpm
- Activity (Tubulin (Bos taurus) [3]): 12300 cpm
- Activity (Tubulin (Bos taurus) [8]): 13900 cpm
- Activity (Tubulin (Bos taurus) [9]): 13600 cpm

Compound: O=C1OC[C@H]2[C@@H]1CC=C[C@@H]2c1ccc2c(c1)OCO2
- Activity (Tubulin (Bos taurus) [1]): 19000 cpm
- Activity (P815 [2]): 98%
- Activity (Tubulin (Bos taurus) [3]): 16700 cpm
- Activity (P815 [4]): 71%
- Activity [5]: 121%
- Activity [6]: 103%
- Activity [7]: 105%
- Activity (Tubulin (Bos taurus) [8]): 17000 cpm
- Activity (Tubulin (Bos taurus) [9]): 17000 cpm
- Activity (P815 [10]): 106%

Compound: O=C1OC[C@H]2CC=CC[C@@H]12
- Activity (Tubulin (Bos taurus) [1]): 15800 cpm
- Activity (P815 [2]): 69%
- Activity (Tubulin (Bos taurus) [3]): 16800 cpm
- Activity (P815 [4]): 93%
- Activity [5]: 114%
- Activity [6]: 106%
- Activity [7]: 103%
- Activity (Tubulin (Bos taurus) [8]): 15900 cpm
- Activity (Tubulin (Bos taurus) [9]): 14100 cpm
- Activity (P815 [10]): 111%

Compound: COc1cc([C@H]2C=CC[C@@H]3COC(=O)[C@H]32)cc(OC)c1OC (relative stereo)
- Activity (Tubulin (Bos taurus) [1]): 17000 cpm
- Activity (P815 [2]): 42%
- Activity (Tubulin (Bos taurus) [3]): 15500 cpm
- Activity (P815 [4]): 84%
- Activity [5]: 75%
- Activity [6]: 35%
- Activity [7]: 105%
- Activity (Tubulin (Bos taurus) [8]): 14600 cpm
- Activity (Tubulin (Bos taurus) [9]): 15200 cpm
- Activity (P815 [10]): 9%

Compound: O=C1OC[C@H]2CC=CC[C@H]12
- Activity (Tubulin (Bos taurus) [1]): 15500 cpm
- Activity (P815 [2]): 95%
- Activity (Tubulin (Bos taurus) [3]): 14900 cpm
- Activity (P815 [4]): 102%
- Activity [5]: 106%
- Activity [6]: 102%
- Activity [7]: 91%
- Activity (Tubulin (Bos taurus) [8]): 15200 cpm
- Activity (Tubulin (Bos taurus) [9]): 14700 cpm
- Activity (P815 [10]): 112%

Compound: O=C1OC[C@@H]2[C@@H]1CC=C[C@@H]2c1ccc2c(c1)OCO2
- Activity (Tubulin (Bos taurus) [1]): 17400 cpm
- Activity (P815 [2]): 61%
- Activity (Tubulin (Bos taurus) [3]): 16700 cpm
- Activity (P815 [4]): 100%
- Activity [5]: 166%
- Activity [6]: 104%
- Activity [7]: 135%
- Activity (Tubulin (Bos taurus) [8]): 15600 cpm
- Activity (Tubulin (Bos taurus) [9]): 16700 cpm
- Activity (P815 [10]): 169%

Compound: COc1cc([C@H]2C=CC[C@@H]3C(=O)OC[C@@H]32)cc(OC)c1OC (relative stereo)
- Activity (Tubulin (Bos taurus) [1]): 18500 cpm
- Activity (P815 [2]): 89%
- Activity (Tubulin (Bos taurus) [3]): 11600 cpm
- Activity (P815 [4]): 81%
- Activity [5]: 55%
- Activity [6]: 75%
- Activity [7]: 73%
- Activity (Tubulin (Bos taurus) [8]): 18400 cpm
- Activity (Tubulin (Bos taurus) [9]): 18200 cpm
- Activity (P815 [10]): 178%

Compound: O=C1OC[C@H]2CC=C[C@H](c3ccc4c(c3)OCO4)[C@@H]12
- Activity (Tubulin (Bos taurus) [1]): 17600 cpm
- Activity (P815 [2]): 112%
- Activity (Tubulin (Bos taurus) [3]): 17600 cpm
- Activity (P815 [4]): 89%
- Activity [5]: 115%
- Activity [6]: 97%
- Activity [7]: 105%
- Activity (Tubulin (Bos taurus) [8]): 17300 cpm
- Activity (Tubulin (Bos taurus) [9]): 12400 cpm
- Activity (P815 [10]): 138%
